Measured values from publication PMC7528620 (Clinical cancer research : an official journal of the …, 2019).
Marks after values point to notes of the source that are not given here.

Tests used:
[1] = Plasma pharmacokinetics, study INCB 54329-101; format: in vivo, human
How it was run: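 Plasma PK used noncompartmental analysis in patients given ≥1 dose with ≥1 PK sample. Oral dosing was 15–30 mg QD or 15–25 mg BID, continuous or intermittent; the first 3 patients also received a single 5-mg PK dose at day 0. Steady-state oral clearance (CLss/F) and terminal half-life are reported as mean with SD.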

[2] = test system: patients with advanced malignancies; test: Safety and tolerability, phase 1/2 study INCB 54329-101; format: in vivo; conditions: for TRAEs (any): all treatment groups; for TRAE thrombocytopenia: incl. platelet counts decreased
advanced malignancies = test: Objective response assessment, study INCB 54329-101; format: in vivo, human
How it was run: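 Open-label phase 1/2 monotherapy study in adults (≥18 y) with relapsed/refractory advanced malignancies and ECOG ≤1. Oral dosing was 15–30 mg QD or 15–25 mg BID, continuous or intermittent (5/2, 4/3, 7/7 days on/off), in 21-day cycles. Part 2 used intrapatient titration from 20 mg BID. Response was assessed with malignancy-specific criteria in patients with ≥1 dose, measurable/evaluable baseline disease and ≥1 post-baseline assessment.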

CYP3A4 = CYP3A4 (Homo sapiens, UniProt P08684); test: In vitro metabolism studies; format: in vitro ADME
CYP2C19 = CYP2C19 (Homo sapiens, UniProt P33261); test: In vitro metabolism studies; format: in vitro ADME
[3] = test system: patients with advanced solid tumors; conditions: 36 patients with advanced solid tumors; cited from earlier work

Chain of CYP3A4 (P08684 whole entry): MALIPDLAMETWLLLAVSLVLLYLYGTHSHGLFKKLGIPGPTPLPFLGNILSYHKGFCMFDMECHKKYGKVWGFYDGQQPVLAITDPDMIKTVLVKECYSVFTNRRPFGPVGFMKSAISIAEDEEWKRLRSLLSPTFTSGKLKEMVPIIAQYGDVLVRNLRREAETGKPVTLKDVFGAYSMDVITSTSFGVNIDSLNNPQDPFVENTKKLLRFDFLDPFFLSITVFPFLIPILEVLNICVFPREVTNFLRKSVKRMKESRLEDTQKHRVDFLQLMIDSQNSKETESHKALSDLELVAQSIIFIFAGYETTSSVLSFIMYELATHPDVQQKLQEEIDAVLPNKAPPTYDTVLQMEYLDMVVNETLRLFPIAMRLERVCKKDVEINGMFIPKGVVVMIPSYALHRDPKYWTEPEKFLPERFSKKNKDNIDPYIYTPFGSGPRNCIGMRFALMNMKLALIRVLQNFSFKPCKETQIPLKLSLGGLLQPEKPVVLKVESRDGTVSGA
Chain of CYP2C19 (P33261 whole entry): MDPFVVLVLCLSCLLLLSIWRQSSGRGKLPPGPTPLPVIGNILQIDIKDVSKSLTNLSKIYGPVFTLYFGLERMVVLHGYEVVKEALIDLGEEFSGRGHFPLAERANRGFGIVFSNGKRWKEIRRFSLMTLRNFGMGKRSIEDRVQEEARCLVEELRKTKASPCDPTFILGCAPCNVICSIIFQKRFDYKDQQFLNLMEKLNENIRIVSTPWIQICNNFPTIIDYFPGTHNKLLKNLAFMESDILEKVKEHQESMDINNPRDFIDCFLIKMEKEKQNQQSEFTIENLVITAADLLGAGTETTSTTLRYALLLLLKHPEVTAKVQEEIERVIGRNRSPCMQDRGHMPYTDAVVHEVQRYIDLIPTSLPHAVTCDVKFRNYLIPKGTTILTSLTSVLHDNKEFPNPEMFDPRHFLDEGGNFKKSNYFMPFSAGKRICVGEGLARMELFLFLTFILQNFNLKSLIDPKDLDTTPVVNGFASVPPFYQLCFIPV

For `Cc1noc(C)c1-c1ccc2[nH]c(=O)n3c2c1OC[C@@H]3c1ccccn1` [INCB054329], which half-life ([1]; as summarised in discussion) is on record?
Its half-life is under 5 h.

What about the “oral clearance CLss/F, mean [SD]” value ([1]; overall, oral dosing, patients) of the same compound?
Its value is 95.5 [135] L/h.

And the “terminal elimination half-life t1/2, mean [SD]” value ([1]; overall, oral dosing, patients)?
The value was 2.24 [2.03] hours.

And the “patients with ≥1 any grade TRAE” value ([2]; 69 enrolled patients)?
Its value is 78%.

And the MTD per protocol ([2]; Part 1 TGA)?
The MTD per protocol was “not reached”.

And the DLTs ([2]; Part 1 TGA, both grade 4 thrombocytopenia at 30 mg QD and 22.5 mg BID)?
Its DLTs is 2 DLTs.

And the DLTs ([2]; Part 1 TGB, 20 mg BID)?
The DLTs was “No DLTs”.

What about the “TRAEs leading to dose interruptions” value ([2]; Part 1 TGB, due to grade 3 hyperglycemia) of the same compound?
The value was 2 patients.

What about the “tolerability of the 20 mg BID starting dose” value ([2]; Part 2 dose titration) of the same compound?
The value was “not tolerated”.

And the “patients requiring dose interruption due to TRAEs” value ([2]; Part 2 dose titration, 20 mg BID start, 11 patients)?
The value was 45%.

What about the “incidence of TRAE anemia” value ([2]; any grade) of the same compound?
Its value is 10%.

What about the “incidence of TRAE decreased appetite” value ([2]; any grade) of the same compound?
Its value is 26%.

And the “incidence of TRAE fatigue” value ([2]; any grade)?
Its value is 29%.

And the “incidence of TRAE nausea” value ([2]; any grade)?
The value was 35%.

And the “incidence of TRAE thrombocytopenia” value ([2]; any grade)?
Its value is 33%.

What about the “incidence of TRAE vomiting” value ([2]; any grade) of the same compound?
Its value is 10%.

And the “TRAEs (any)” value ([2]; any grade, n = 69)?
The value was 54 (78) n (%).

And the TRAE anemia ([2]; any grade, n = 69)?
The TRAE anemia was 7 (10) n (%).

What about the TRAE decreased appetite ([2]; any grade, n = 69) of the same compound?
The TRAE decreased appetite was 18 (26) n (%).

What about the TRAE diarrhea ([2]; any grade, n = 69) of the same compound?
Its TRAE diarrhea is 12 (17) n (%).

What about the TRAE dysgeusia ([2]; any grade, n = 69) of the same compound?
The TRAE dysgeusia was 9 (13) n (%).

What about the TRAE fatigue ([2]; any grade, n = 69) of the same compound?
The TRAE fatigue was 20 (29) n (%).

And the TRAE hyperglycemia ([2]; any grade, n = 69)?
The TRAE hyperglycemia was 3 (4)^c n (%).

And the TRAE nausea ([2]; any grade, n = 69)?
The TRAE nausea was 24 (35) n (%).

What about the TRAE vomiting ([2]; any grade, n = 69) of the same compound?
Its TRAE vomiting is 7 (10) n (%).

What about the TRAE thrombocytopenia ([2]; any grade, n = 69) of the same compound?
The TRAE thrombocytopenia was 23 (33) n (%).

What about the “incidence of TRAE AST increased” value ([2]; grade ≥3) of the same compound?
The value was 4%.

What about the “incidence of TRAE anemia” value ([2]; grade ≥3) of the same compound?
The value was 6%.

What about the “incidence of TRAE hyperglycemia” value ([2]; grade ≥3) of the same compound?
Its value is 3%.

What about the “incidence of TRAE neutropenia” value ([2]; grade ≥3) of the same compound?
Its value is 6%.

What about the “TRAEs (any)” value ([2]; grade ≥3, n = 69) of the same compound?
The value was 16 (23) n (%).

And the TRAE anemia ([2]; grade ≥3, n = 69)?
Its TRAE anemia is 4 (6) n (%).

And the TRAE decreased appetite ([2]; grade ≥3, n = 69)?
Its TRAE decreased appetite is 0 (0) n (%).

What about the TRAE diarrhea ([2]; grade ≥3, n = 69) of the same compound?
The TRAE diarrhea was 0 (0) n (%).

And the TRAE dysgeusia ([2]; grade ≥3, n = 69)?
The TRAE dysgeusia was 0 (0) n (%).

What about the TRAE fatigue ([2]; grade ≥3, n = 69) of the same compound?
The TRAE fatigue was 0 (0) n (%).

What about the TRAE hyperglycemia ([2]; grade ≥3, n = 69) of the same compound?
The TRAE hyperglycemia was 2 (3) n (%).

And the TRAE nausea ([2]; grade ≥3, n = 69)?
Its TRAE nausea is 1 (1) n (%).

And the TRAE vomiting ([2]; grade ≥3, n = 69)?
The TRAE vomiting was 1 (1) n (%).

And the TRAE thrombocytopenia ([2]; grade ≥3, n = 69)?
The TRAE thrombocytopenia was 9 (13) n (%).

And the deaths deemed treatment-related ([2]; in vivo)?
Its deaths deemed treatment-related is “none”.

And the “discontinuation, primary reason adverse event” value ([2]; n = 69)?
The value was 2 (3) n (%).

What about the “discontinuation, primary reason death” value ([2]; n = 69) of the same compound?
The value was 1 (1) n (%).

And the “TRAEs leading to dose interruptions” value ([2]; overall)?
The value was 29%.

What about the “TRAEs leading to dose reductions” value ([2]; overall) of the same compound?
Its value is 7%.

What about the “dose interruptions due to thrombocytopenia” value ([2]; overall) of the same compound?
Its value is 17%.

And the “patients who discontinued treatment due to TRAEs” value ([2]; overall)?
The value was 4%.

And the “serious TRAE anemia” value ([2]; overall)?
The value was 2 patients.

And the “serious TRAE thrombocytopenia” value ([2]; overall)?
Its value is 4 patients.

And the “patients experiencing serious TRAEs” value ([2]; overall, n = 69)?
The value was 7 patients.

And the confirmed clinical response (advanced malignancies; 69 patients)?
The confirmed clinical response was “none and no confirmed clinical responses”.

And the “patients with stable disease as best response” value (advanced malignancies; all with solid tumors)?
Its value is “Twenty-one”.

What about the “patients who maintained SD for ≥6 months” value (advanced malignancies; in vivo) of the same compound?
The value was 4 patients.

And the “discontinuation, primary reason disease progression” value (advanced malignancies; n = 69)?
The value was 53 (77) n (%).

What about the “metabolism by CYP3A4” value (CYP3A4) of the same compound?
Its value is “metabolized”.

What about the “metabolism by CYP2C19” value (CYP2C19) of the same compound?
Its value is “metabolized”.

Which “INR increase, patients” value [3] does the source give for `Cc1noc(C)c1-c1cnc2c(-c3ccc(C(=O)O)cc3)cn([C@@H](C)c3ccccn3)c2c1` [PLX51107] here?
The value was 17%.
